The text below walks through data of ChEMBL document CHEMBL1155534, “Tetracyclic sulfones as potent gamma-secretase inhibitors: synthesis and structure-activity relationship studies” (Bioorg Med Chem Lett, 2010).

Data set [1] is described as follows: Inhibition of gamma secretase.
The nature of data set [2]: Inhibition of gamma-secretase-mediated cleavage of human APP expressed in HEK293 cells assessed as reduction in amyloid beta42 production. The format is cell-based.
The nature of data set [3]: Inhibition of gamma-secretase-mediated cleavage of human APP expressed in HEK293 cells assessed as reduction in amyloid beta40 production. The format is cell-based. The procedure, abridged: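 HEK293 cells expressing human APP carrying Swedish and London mutations, in fresh medium with inhibitor for 4 h. Aβ40 in conditioned medium measured by ECL; IC50 derived.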
The nature of data set [4]: Clearance in human hepatocyte pre million cells. It is filed as ADME, cell-based, Liver. To be noted: hepatocytes.
A further data set addresses hERG (KCNH2) (Homo sapiens, UniProt Q12809). Put plainly: Inhibition of human ERG assessed as rubidium efflux at 5 ug/ml.
In data set [5] the test system is Mus musculus. Put plainly: Reduction in amyloid beta 40 level in non-transgenic mouse brain at 10 mg/kg, po. The format is ADME, organism-based. Also noted: dose 10 mg/kg, route oral; scale not given: the % may be the effect or the level left. The note with it: in vivo. The procedure, abridged: (§1)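 Non-transgenic mice given 10 mg/kg orally; Aβ40 reduction expressed as percent relative to vehicle controls, mean values (n = 5).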

A short description of data set [6]: Plasma protein binding in human. The format is ADME, cell-free. To be noted: read-out: PPB (converted).
The test system of data set [7] is Mus musculus. Put plainly: Reduction in amyloid beta 40 level in non-transgenic mouse plasma at 10 mg/kg, po. The format is ADME, organism-based. Set-up: dose 10 mg/kg, route oral; scale not given: the % may be the effect or the level left. The note with it: in vivo. The procedure, abridged:
as §1

Sequence of hERG (KCNH2) (Q12809 whole entry): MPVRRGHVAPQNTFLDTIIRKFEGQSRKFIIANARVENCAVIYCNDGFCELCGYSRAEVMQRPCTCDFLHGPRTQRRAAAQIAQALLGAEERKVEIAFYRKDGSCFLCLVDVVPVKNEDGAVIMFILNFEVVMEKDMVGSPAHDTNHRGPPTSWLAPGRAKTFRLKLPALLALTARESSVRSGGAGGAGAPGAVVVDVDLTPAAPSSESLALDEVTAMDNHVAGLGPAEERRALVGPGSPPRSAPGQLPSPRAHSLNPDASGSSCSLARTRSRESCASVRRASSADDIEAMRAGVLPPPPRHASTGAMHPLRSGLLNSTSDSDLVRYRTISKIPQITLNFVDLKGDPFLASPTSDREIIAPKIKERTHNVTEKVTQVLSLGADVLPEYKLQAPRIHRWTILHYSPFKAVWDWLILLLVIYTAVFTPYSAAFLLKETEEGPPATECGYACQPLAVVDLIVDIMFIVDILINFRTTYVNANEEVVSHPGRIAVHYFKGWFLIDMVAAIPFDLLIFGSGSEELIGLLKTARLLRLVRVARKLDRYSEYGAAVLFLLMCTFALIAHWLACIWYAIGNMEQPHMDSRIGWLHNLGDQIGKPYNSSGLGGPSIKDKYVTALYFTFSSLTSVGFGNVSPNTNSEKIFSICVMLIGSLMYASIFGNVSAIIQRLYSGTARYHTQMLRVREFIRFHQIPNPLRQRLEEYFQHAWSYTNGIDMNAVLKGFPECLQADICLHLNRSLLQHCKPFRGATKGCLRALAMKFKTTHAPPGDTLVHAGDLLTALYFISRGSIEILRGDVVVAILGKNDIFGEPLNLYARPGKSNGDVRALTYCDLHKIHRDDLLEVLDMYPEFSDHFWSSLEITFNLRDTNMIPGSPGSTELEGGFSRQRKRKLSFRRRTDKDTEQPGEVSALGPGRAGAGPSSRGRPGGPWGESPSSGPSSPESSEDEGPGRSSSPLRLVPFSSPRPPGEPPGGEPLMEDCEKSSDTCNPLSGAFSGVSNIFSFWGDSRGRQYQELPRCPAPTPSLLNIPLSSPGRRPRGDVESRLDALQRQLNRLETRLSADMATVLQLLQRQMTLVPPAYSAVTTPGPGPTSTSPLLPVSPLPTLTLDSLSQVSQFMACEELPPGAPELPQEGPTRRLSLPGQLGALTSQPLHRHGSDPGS

One may read the IC50 as the concentration that inhibits the measured activity by half. In turn, `O=S1(=O)CC[C@@H]2[C@@H](CC[C@@]3(S(=O)(=O)c4ccc(C(F)(F)F)cc4)c4c(F)ccc(F)c4OC[C@@H]23)N1` gave an IC50 in data set [1] of 30 nM.
On to `CCCC1C[C@@H]2[C@@H](CC[C@@]3(S(=O)(=O)c4ccc(C(F)(F)F)cc4)c4c(F)ccc(F)c4OC[C@@H]23)NS1(=O)=O` (stereo not given in full), for which the IC50 is 1 nM in data set [2], 5.5 nM in data set [1] and 3 nM in data set [3].
The corresponding values for `C=CCC1C[C@@H]2[C@@H](CC[C@@]3(S(=O)(=O)c4ccc(C(F)(F)F)cc4)c4c(F)ccc(F)c4OC[C@@H]23)NS1(=O)=O` (stereo not given in full) are 2 nM, 7.7 nM and 7 nM.
The corresponding values for `COCC1C[C@@H]2[C@@H](CC[C@@]3(S(=O)(=O)c4ccc(C(F)(F)F)cc4)c4c(F)ccc(F)c4OC[C@@H]23)NS1(=O)=O` (stereo not given in full) are 8 nM, 9 nM and 7.8 nM.
For the molecule `C/C=C/CC1C[C@@H]2[C@@H](CC[C@@]3(S(=O)(=O)c4ccc(C(F)(F)F)cc4)c4c(F)ccc(F)c4OC[C@@H]23)NS1(=O)=O` (stereo not given in full), the IC50 in data set [1] stood at 14.6 nM.
On the same count and under the same terms, with `O=S1(=O)N[C@@H]2CC[C@@]3(S(=O)(=O)c4ccc(C(F)(F)F)cc4)c4c(F)ccc(F)c4OC[C@H]3[C@@H]2CC1C/C=C/c1ccccc1` (stereo not given in full) the figure was 60.9 nM.
`O=C(O)CC1C[C@@H]2[C@@H](CC[C@@]3(S(=O)(=O)c4ccc(C(F)(F)F)cc4)c4c(F)ccc(F)c4OC[C@@H]23)NS1(=O)=O` (stereo not given in full): the IC50 in data set [2] was found to be 1200 nM; in data set [1], 48.3 nM; in data set [3], 930 nM.
With `NC(=O)CC1C[C@@H]2[C@@H](CC[C@@]3(S(=O)(=O)c4ccc(C(F)(F)F)cc4)c4c(F)ccc(F)c4OC[C@@H]23)NS1(=O)=O` (stereo not given in full), the IC50 in data set [2] is 4 nM.
In the case of `O=S1(=O)N[C@@H]2CC[C@@]3(S(=O)(=O)c4ccc(C(F)(F)F)cc4)c4c(F)ccc(F)c4OC[C@H]3[C@@H]2CC1CCCO` (stereo not given in full), the IC50 worked out at 4.9 nM in data set [2], 9.5 nM in data set [1] and 3.8 nM in data set [3].
With `O=C(O)CCC1C[C@@H]2[C@@H](CC[C@@]3(S(=O)(=O)c4ccc(C(F)(F)F)cc4)c4c(F)ccc(F)c4OC[C@@H]23)NS1(=O)=O` (stereo not given in full), the results for the IC50 in data set [2], in data set [1] and in data set [3] were 64 nM, 17 nM and 40.6 nM, respectively.
Take `O=S1(=O)N[C@@H]2CC[C@@]3(S(=O)(=O)c4ccc(C(F)(F)F)cc4)c4c(F)ccc(F)c4OC[C@H]3[C@@H]2CC1CCN1CCCC1` (stereo not given in full): the half-maximal inhibitory concentration (IC50) in data set [1] was 45.5 nM.
On the same count and under the same terms, with `O=S1(=O)N[C@@H]2CC[C@@]3(S(=O)(=O)c4ccc(C(F)(F)F)cc4)c4c(F)ccc(F)c4OC[C@H]3[C@@H]2CC1CCN1CCOCC1` (stereo not given in full) the figure was 48.4 nM.
By hepatocyte CLint is commonly meant the rate of metabolic loss divided by the concentration. Usually inhibition stands for the change of the read-out against control, counted positive when it falls. Turning to `C[C@@H]1C[C@@H]2[C@@H](CC[C@@]3(S(=O)(=O)c4ccc(C(F)(F)F)cc4)c4c(F)ccc(F)c4OC[C@@H]23)NS1(=O)=O`, the hepatocyte CLint in data set [4] turned out to be 0.4 µL/min/1e6 cells. Moreover, the inhibition at 5 ug/ml at hERG (KCNH2) is 4%. The values for the IC50 in data set [2], in data set [1] and in data set [3] were 0.5 nM, 1.6 nM and 1 nM, respectively. In addition, the Activity in the data set with Mus musculus [5] amounted to 57%; with Mus musculus [7], 72%. In addition, the fraction unbound in data set [6] is 0.027.
As to `CC[C@@H]1C[C@@H]2[C@@H](CC[C@@]3(S(=O)(=O)c4ccc(C(F)(F)F)cc4)c4c(F)ccc(F)c4OC[C@@H]23)NS1(=O)=O`, the hepatocyte CLint in data set [4] was found to be 0.3 µL/min/1e6 cells. For the same molecule, the inhibition at 5 ug/ml on hERG (KCNH2) was determined as 10%. Further, the IC50 in data set [2] was 2 nM; in data set [1] it was 1.9 nM; in data set [3] it was 5 nM. Also, the figures for the Activity in the data set on Mus musculus [5] and with Mus musculus [7] were 42% and 84%, respectively. For the same molecule, the fraction unbound in data set [6] was 0.019.
